Experimental data: ChEMBL document CHEMBL1152508, “Interaction of drug based binuclear mixed-ligand complexes with DNA” (2009)

Experiments:
Type in all cases: functional
[1] = system: Staphylococcus aureus; assay: Antibacterial activity against Staphylococcus aureus after 24 hrs by twofold serial dilution method
In short: (§1)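 Bacteria activated by inoculation into luria broth for 24 h at 30 °C. Compounds dissolved in DMSO, then diluted in luria broth as twofold serial concentrations. Test cultures incubated 24 h at 37 °C. MIC taken as the lowest concentration giving complete inhibition of growth.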

[2] = system: Bacillus subtilis; assay: Antibacterial activity against Bacillus subtilis after 24 hrs by twofold serial dilution method; in short: as §1
[3] = system: Serratia marcescens; assay: Antibacterial activity against Serratia marcescens after 24 hrs by twofold serial dilution method; in short: as §1
[4] = system: Pseudomonas aeruginosa; assay: Antibacterial activity against Pseudomonas aeruginosa after 24 hrs by twofold serial dilution method; in short: as §1
[5] = system: Escherichia coli; assay: Antibacterial activity against Escherichia coli after 24 hrs by twofold serial dilution method; in short: as §1

| SMILES | Activity [1] | Activity [2] | Activity [3] | Activity [4] | Activity [5] |
| --- | --- | --- | --- | --- | --- |
| COc1ccc(/N=C(C)\C(C)=N\c2ccc(OC)cc2)cc1 | 1855 µM | 1518 µM | 2024 µM | 2193 µM | 2361 µM |
| C/C(=N/c1ccccc1/N=C(\C)c1ccccc1)c1ccccc1 | 1760 µM | 1600 µM | 1760 µM | 1920 µM | 2080 µM |
| Nc1cccc2cccc(N)c12 | 3160 µM | 3476 µM | 4108 µM | 3792 µM | 4108 µM |
| CCn1cc(C(=O)O)c(=O)c2cc(F)c(N3CCN(C)CC3)cc21 [PEFLOXACIN] | 2.1 µM | 2.4 µM | 5.1 µM | 5.7 µM | 2.7 µM |
| COc1ccc(/C=N/CC/N=C/c2ccc(OC)cc2)cc1 | 1687 µM | 1518 µM | 1687 µM | 1855 µM | 2193 µM |
| CCn1cc(C(=O)O)c(=O)c2cc(F)c(N3CCNCC3)cc21 [NORFLOXACIN] | 2.5 µM | 2.51 µM | 4.07 µM | 3.76 µM | 2.82 µM |
| COc1c(N2CCNC(C)C2)c(F)cc2c(=O)c(C(=O)O)cn(C3CC3)c12 (stereo not given) [GATIFLOXACIN] | 5.06 µM | 4 µM | 2.93 µM | 1.01 µM | 2.93 µM |
| CCN1CCN(c2cc3c(cc2F)c(=O)c(C(=O)O)cn3C2CC2)CC1 [ENROFLOXACIN] | 1.95 µM | 3.9 µM | 1.67 µM | 1.39 µM | 1.39 µM |
| C[C@H]1COc2c(N3CCN(C)CC3)c(F)cc3c(=O)c(C(=O)O)cn1c23.C[C@H]1COc2c(N3CCN(C)CC3)c(F)cc3c(=O)c(C(=O)O)cn1c23.O [LEVOFLOXACIN] | 1.66 µM | 2.21 µM | 1.67 µM | 1.66 µM | 0.97 µM |
| O=C(O)c1cn(C2CC2)c2cc(N3CCNCC3)c(F)cc2c1=O [CIPROFLOXACIN] | 1.63 µM | 1.09 µM | 1.63 µM | 1.36 µM | 1.36 µM |
| CC1COc2c(N3CCN(C)CC3)c(F)cc3c(=O)c(C(=O)O)cn1c23 (stereo not given) [OFLOXACIN] | 1.94 µM | 1.38 µM | 1.66 µM | 2.21 µM | 1.38 µM |
| C[C@@H]1CN(c2c(F)c(N)c3c(=O)c(C(=O)O)cn(C4CC4)c3c2F)C[C@H](C)N1 [SPARFLOXACIN] | 1.27 µM | 2.04 µM | 1.53 µM | 1.53 µM | 1.27 µM |
| Nc1ccccc1N | 5086 µM | 5548 µM | 6010 µM | 6010 µM | 6473 µM |
| NCCN [ETHYLENEDIAMINE] | 8319 µM | 9151 µM | 9983 µM | 10815 µM | 10815 µM |
